In data set [1] the target is T1, UDP-glucuronosyltransferase 1A8 (Homo sapiens, UniProt Q9HAW9).
T1 sequence (Q9HAW9 whole entry): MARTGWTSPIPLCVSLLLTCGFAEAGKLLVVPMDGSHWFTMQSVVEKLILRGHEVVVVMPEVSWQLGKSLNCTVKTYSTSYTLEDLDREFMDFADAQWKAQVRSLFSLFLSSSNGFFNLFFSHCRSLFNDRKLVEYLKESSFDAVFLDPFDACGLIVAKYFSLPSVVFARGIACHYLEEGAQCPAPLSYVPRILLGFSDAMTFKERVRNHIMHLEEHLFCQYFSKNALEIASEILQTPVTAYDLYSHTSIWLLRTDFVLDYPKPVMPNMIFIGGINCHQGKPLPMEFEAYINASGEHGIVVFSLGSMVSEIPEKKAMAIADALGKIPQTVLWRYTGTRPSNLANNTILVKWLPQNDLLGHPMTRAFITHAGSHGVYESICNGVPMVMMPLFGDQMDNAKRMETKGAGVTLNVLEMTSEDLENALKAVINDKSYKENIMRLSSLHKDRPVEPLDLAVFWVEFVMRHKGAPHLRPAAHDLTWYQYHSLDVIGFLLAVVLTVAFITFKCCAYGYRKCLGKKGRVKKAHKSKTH
The data set can be described thus: Activity of human UGT1A8 expressed in microsomes isolated from baculovirus infected insect cell assessed as enzyme-mediated (2S,3S,4S,5R,6R)-6-((1-carboxy-2-(4-((6-methoxy-1-methyl-1H-benzo[d]imidazol-2-yl)methoxy)phenyl)ethylthio)carbonylamino)-3,4,5-trihydroxytetrahydro-2H-pyran-2-carboxylic acid formation at 20 uM after 4 hrs by radio-HPLC/LC-MS/MS analysis in presence of UDPGA. It counts as ADME.

Data set [2] relates to Liver microsome. The data set can be described thus: Drug metabolism in Sprague-Dawley rat liver microsomes assessed as formation of 3-(4-((6-methoxy-1-methyl-1H-benzo[d]imidazol-2-yl)methoxy)phenyl)-2-(methylsulfonyl)propanamide at 20 uM after 2 hrs by radio-HPLC/LC-MS/MS analysis in presence of NADPH-generating system/SAM. Format: ADME. A general note: Liver microsomes are vesicles of endoplasmic reticulum, rich in cytochrome P450 enzymes.

The target of data set [3] is T2, UDP-glucuronosyltransferase 1A3 (Homo sapiens, UniProt P35503).
T2 sequence (P35503 whole entry): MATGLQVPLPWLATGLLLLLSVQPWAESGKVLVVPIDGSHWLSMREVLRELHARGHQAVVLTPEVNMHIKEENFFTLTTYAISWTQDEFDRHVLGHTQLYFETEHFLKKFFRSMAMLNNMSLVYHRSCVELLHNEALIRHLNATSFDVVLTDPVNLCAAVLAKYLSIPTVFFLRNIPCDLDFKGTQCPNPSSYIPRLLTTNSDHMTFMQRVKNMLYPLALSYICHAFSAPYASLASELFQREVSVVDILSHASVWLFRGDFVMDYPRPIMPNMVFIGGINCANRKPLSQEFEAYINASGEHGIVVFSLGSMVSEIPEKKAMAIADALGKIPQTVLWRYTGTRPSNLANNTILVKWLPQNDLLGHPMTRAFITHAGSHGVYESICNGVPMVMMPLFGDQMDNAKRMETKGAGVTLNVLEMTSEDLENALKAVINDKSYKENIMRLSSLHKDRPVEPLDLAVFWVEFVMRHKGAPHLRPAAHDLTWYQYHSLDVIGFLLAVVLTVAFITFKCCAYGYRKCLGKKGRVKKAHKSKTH
The data set can be described thus: Activity of human UGT1A3 expressed in microsomes isolated from baculovirus infected insect cell assessed as enzyme-mediated 5-(4-((6-hydroxy-1-methyl-1H-benzo[d]imidazol-2-yl)methoxy)benzyl)thiazolidine-2,4-dione formation at 20 uM after 4 hrs by radio-HPLC/LC-MS/MS analysis in presence of NADPH-generating system/SAM. It counts as ADME.

For data set [4], the target named is T3, UDP-glucuronosyltransferase 2B7 (Homo sapiens, UniProt P16662).
T3 sequence (P16662 whole entry): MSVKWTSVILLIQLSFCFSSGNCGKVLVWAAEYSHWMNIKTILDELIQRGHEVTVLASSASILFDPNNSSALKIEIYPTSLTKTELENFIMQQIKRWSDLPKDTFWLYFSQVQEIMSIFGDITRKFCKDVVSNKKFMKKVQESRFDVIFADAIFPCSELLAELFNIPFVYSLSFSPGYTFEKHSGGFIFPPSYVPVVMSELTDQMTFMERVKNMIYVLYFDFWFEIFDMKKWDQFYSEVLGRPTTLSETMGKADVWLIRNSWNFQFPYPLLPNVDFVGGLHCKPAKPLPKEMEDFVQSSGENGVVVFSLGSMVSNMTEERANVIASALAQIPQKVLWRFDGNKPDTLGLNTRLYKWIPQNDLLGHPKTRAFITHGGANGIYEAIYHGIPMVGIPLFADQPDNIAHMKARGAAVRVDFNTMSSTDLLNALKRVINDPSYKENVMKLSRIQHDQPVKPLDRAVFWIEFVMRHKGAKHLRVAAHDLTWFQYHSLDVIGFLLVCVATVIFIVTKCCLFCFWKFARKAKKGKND
Briefly: Activity of human UGT2B7 expressed in microsomes isolated from baculovirus infected insect cell assessed as enzyme-mediated 2-hydroxy-3-(4-((6-methoxy-1-methyl-1H-benzo[d]imidazol-2-yl)methoxy)phenyl)propanamide formation at 20 uM after 4 hrs by radio-HPLC/LC-MS/MS analysis in presence of NADPH-generating system and NADPH-generating system/SAM in presence of UDPGA and UDPGA/SAM. It counts as ADME.

The nature of data set [5]: Drug metabolism in monkey hepatocytes assessed as formation of (2S,3S,4S,5R,6R)-3,4,5-trihydroxy-6-(5-(4-((6-methoxy-1-methyl-1H-benzo[d]imidazol-2-yl)methoxy)benzyl)-2,4-dioxothiazolidin-3-yl)tetrahydro-2H-pyran-2-carboxylic acid at 30 uM after 3 hrs by radio-HPLC/LC-MS/MS analysis in presence of UDPGA and UDPGA/SAM. The following applies: cynomolgus monkey.
Data set [6] concerns the target Cytochrome P450 3A4 (Homo sapiens, UniProt P08684). Briefly: Activity of human CYP3A4 expressed in microsomes isolated from baculovirus infected insect cell assessed as enzyme-mediated compound formation treated with [14C]-rivoglitazone at 20 uM after 2 hrs by radio-HPLC/LC-MS/MS analysis in presence of NADPH-generating system. Format: ADME. The procedure, abridged: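 Baculovirus-insect-cell microsomes expressing the human CYP (1 mg/ml protein) were incubated with [14C]rivoglitazone (20 μM) in 50 mM potassium phosphate (pH 7.4) or 100 mM Tris-HCl (pH 7.5) with an NADPH-generating system (2 mM NADP+, 20 mM glucose 6-phosphate, 2 units/ml G6PDH, 10 mM MgCl2) for 2 h at 37°C. Insect-cell control supersomes served as the control. Reactions were stopped with acetonitrile, and the concentrated supernatants were analysed by radio-HPLC, LC-MS and LC-MS/MS.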

The target of data set [7] is T3, UDP-glucuronosyltransferase 2B7. The data set can be described thus: Activity of human UGT2B7 expressed in microsomes isolated from baculovirus infected insect cell assessed as enzyme-mediated compound formation treated with [14C]-rivoglitazone at 20 uM after 4 hrs by radio-HPLC/LC-MS/MS analysis in presence of UDPGA, UDPGA/SAM.

Sequence of Cytochrome P450 3A4 (P08684 whole entry): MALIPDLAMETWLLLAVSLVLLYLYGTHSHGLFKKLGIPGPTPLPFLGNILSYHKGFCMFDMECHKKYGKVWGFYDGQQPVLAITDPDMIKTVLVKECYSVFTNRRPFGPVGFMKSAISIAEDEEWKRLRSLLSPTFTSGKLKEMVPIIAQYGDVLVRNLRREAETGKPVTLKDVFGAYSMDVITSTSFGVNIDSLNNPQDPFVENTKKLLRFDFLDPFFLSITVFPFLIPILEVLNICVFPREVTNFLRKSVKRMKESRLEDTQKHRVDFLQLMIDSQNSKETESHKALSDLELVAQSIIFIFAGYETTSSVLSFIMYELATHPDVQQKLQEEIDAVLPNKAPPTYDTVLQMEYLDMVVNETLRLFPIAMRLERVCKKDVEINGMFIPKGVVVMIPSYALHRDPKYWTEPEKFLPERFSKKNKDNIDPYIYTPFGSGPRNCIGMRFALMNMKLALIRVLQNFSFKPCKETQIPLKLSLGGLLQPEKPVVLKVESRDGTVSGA

As to `COc1ccc2nc(COc3ccc(C[14CH]4SC(=O)NC4=O)cc3)n(C)c2c1.Cl` (racemic), the Drug metabolism entry in data set [1] was “metabolite_not_detected”; in data set [2] it was “metabolite_detected”; in data set [3], “metabolite_not_detected”; in data set [4], “metabolite_not_detected”; in data set [5], “metabolite_detected”.
With `COc1ccc2nc(COc3ccc(CC(S)C(=O)O)cc3)n(C)c2c1` (configuration not stated), the Drug metabolism entry in data set [6] and in data set [7] was “metabolite_detected” each time.

Source of the values: ChEMBL document CHEMBL3526048, “In vitro metabolism of rivoglitazone, a novel peroxisome proliferator-activated receptor γ agonist, in rat, monkey, and human liver microsomes and freshly isolated hepatocytes” (Drug Metab Dispos, 2011).
